Measles CPE – protection of cells from measles virus. Measles virus-infected cells, CPE protection, absorbance. 140,000 tested, 1.5% active. protection (pct of control), % at 4 µM; in the data active means protection mostly above about 24%, no sharp cut-off; inactive means mostly below about 26%
Yeast growth inh – reduces growth of yeast BB579 in restrictive medium. S. cerevisiae BB579 growth, OD615, 48 h. inhibition, % at 10 µM. 140,000 tested, 0.51% active;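 active means inhibition above a set limit, 3 SD over the mean compound inhibition, cut at about 44% in these data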
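Assay system – yeast BB579 (DeaD) · Dosing – single compound dose of 10 µM, 0.25% DMSO final · Detection – OD615 turbidity measurement · Buffer or medium – CSMM-D restrictive synthetic medium containing dextrose (glucose) · Benchmarks – positive control amphotericin B 10 µg/mL · Incubation – 48 h exposure, 30 °C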
WT yeast gro inh – growth inhibition of WT yeast, mitochondrial fusion screen; mitochondrial fusion phenotypic screen, WT strain; inhibition, % at 10 µM; 190,000 tested, 2.1% active; AID 1362; in the data active means inhibition above about 58%; tested in S. cerevisiae
hDAT+cocaine – changed human dopamine transporter uptake under cocaine IC80; Q01959; LLC-PK1 hDAT cells, [14C]-dopamine uptake with cocaine IC80; actives deviate in either direction; B-score at 10 µM; 110,000 tested, 1.3% active;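 active means Z score or B-score, a plate-position-corrected score, falls beyond the plate's 99.7% confidence bounds, in either direction; inactive means both scores lie inside the 99.7% bounds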;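 further: scored against the spread of the other compound wells on the same plate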
Target sequence (Q01959 whole entry, looked up): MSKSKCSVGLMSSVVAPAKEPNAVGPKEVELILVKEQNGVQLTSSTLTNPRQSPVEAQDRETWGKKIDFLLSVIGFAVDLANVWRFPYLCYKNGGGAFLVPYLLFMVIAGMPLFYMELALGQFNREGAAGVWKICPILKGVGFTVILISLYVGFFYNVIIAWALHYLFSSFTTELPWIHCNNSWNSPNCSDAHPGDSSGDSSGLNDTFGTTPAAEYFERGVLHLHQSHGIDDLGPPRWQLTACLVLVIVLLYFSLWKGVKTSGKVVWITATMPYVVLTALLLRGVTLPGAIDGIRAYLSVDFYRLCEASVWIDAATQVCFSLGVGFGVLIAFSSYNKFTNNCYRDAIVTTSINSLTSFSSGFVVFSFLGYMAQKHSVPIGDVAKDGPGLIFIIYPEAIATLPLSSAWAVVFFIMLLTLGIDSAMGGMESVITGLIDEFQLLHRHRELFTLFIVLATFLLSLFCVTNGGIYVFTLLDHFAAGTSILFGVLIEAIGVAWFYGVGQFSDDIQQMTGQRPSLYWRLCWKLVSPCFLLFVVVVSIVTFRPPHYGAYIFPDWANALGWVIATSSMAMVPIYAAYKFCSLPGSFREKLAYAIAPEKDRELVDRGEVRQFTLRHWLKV
RAM inhibit – inhibitors of the yeast RAM network. S. cerevisiae dse1pr::URA3 reporter, 5-FOA growth OD615, 2 d; analog-sensitive cbk1-as2 kinase mutant strain. 190,000 tested, 1.8% active. AID 868. inhibition, % at 50 µM;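 active means inhibition above a set limit, 3 SD over mean compound inhibition, cut at about 8.4% in these data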;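 further: 0% = DMSO-only wells with no growth and 100% = 10 µM 1-NA-PP1 full growth; inhibition rescues growth on 5-FOA so higher OD means more RAM inhibition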
Yeast life ext – yeast lifespan extension; S. cerevisiae growth with nicotinamide, OD615; deaD strain in restrictive glucose medium; inhibition of the nicotinamide effect, % at 10 µM; 130,000 tested, 0.68% active; AID 775;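 active means inhibition above a set limit, placed 3 SD over the median of all compounds, cut at about 26% in these data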;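 further: 0% = nicotinamide-treated wells and 100% = cells grown without nicotinamide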
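Assay system: engineered S. cerevisiae DeaD replicative-lifespan strain, galactose-grown log-phase cells; Buffer or medium: CSMM-D glucose medium, restrictive; Probe or stimulus: nicotinamide 1.5 mM; Compound: single dose 10 µM compound, 0.25% DMSO; Schedule: 4 h preincubation then 48 h treatment at 30 °C; Technique: OD615 measurement.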
* hit, by the source's call. Hits are enriched below; roughly 6.1% of the tested compounds scored in any of these assays.

`O=C(NCC1CCCO1)C(c1cccs1)N(Cc1ccccc1)C(=O)c1ccc(-c2ccccc2)[nH]1` (stereo not given) gave Measles CPE 11, Yeast growth inh -35, WT yeast gro inh 49, RAM inhibit 10* and Yeast life ext 2.
`O=C(CC(=O)NC1CCCCC1)N/N=C/c1ccccc1F` gave WT yeast gro inh -8 and RAM inhibit 1.
`COc1ccc(NC(=O)CSc2nnc(Cc3cccn3C)n2-c2ccc(OC)cc2)cc1` gave Measles CPE 5, Yeast growth inh -39, WT yeast gro inh -6, hDAT+cocaine -0.023, RAM inhibit 4 and Yeast life ext -1.
For Cn1c(SCC(=O)OCC(=O)c2ccccc2)nnc1-c1cccs1 the results were Measles CPE 0, Yeast growth inh -19, WT yeast gro inh -9, hDAT+cocaine 0.2, RAM inhibit 0 and Yeast life ext -2.
For CCN(CCCNC(=O)C1CCC(=O)N1Cc1ccc(F)cc1)c1cccc(C)c1 (stereo not given) the results were Measles CPE 2, Yeast growth inh -19, WT yeast gro inh 12, hDAT+cocaine 1.9, RAM inhibit 2 and Yeast life ext -7.
Cc1nc2ccccc2n1-c1ccccc1 was read as Measles CPE 5, Yeast growth inh -25, WT yeast gro inh 8, hDAT+cocaine -2, RAM inhibit 1 and Yeast life ext 54*.
Screening COc1cc(OC)nc(Oc2cc(/C=N/O)ccc2OC)n1 returned WT yeast gro inh 5 and RAM inhibit 0.
For C=C1CCN(C(C(=O)OC)C(C)C)S(=O)(=O)c2ccccc21 (stereo not given) the results were hDAT+cocaine -0.795.
`O=C(NCC1CCCO1)C(c1cccs1)N(C(=O)c1ccc(-c2ccccc2)[nH]1)C1CCCC1` (stereo not given) gave Measles CPE 51*, Yeast growth inh -16, WT yeast gro inh 27, RAM inhibit 2 and Yeast life ext -5.
`O=C(NCc1ccccc1)C1=C[C@H](c2ccc(Br)cc2)C[C@H](OCc2ccc(CO)cc2)O1` gave WT yeast gro inh 44, hDAT+cocaine -0.17 and RAM inhibit 11*.
Screening CC(Sc1nc(-c2ccccc2)cc(C(F)(F)F)n1)C(=O)Nc1sc2c(c1C#N)CCC2 (stereo not given) returned Measles CPE 1, Yeast growth inh -31, WT yeast gro inh 3, hDAT+cocaine 0.021, RAM inhibit 10.0* and Yeast life ext 1.
`CCOc1cccc2sc(N(CCN(C)C)C(=O)c3ccc(Br)s3)nc12` gave WT yeast gro inh 1 and RAM inhibit 2.
`CCCNC(=O)c1nn2cc(Br)cnc2c1Br` gave WT yeast gro inh 6 and RAM inhibit 1.
CC(=O)NCC12CC3CC(C1)CC(C(=O)O)(C3)C2 was read as Measles CPE 8, Yeast growth inh -21, WT yeast gro inh -19, hDAT+cocaine 0.06, RAM inhibit 0 and Yeast life ext -1.
`COc1cc(/C=N\NC(=O)CNC(=O)C2COc3ccccc3O2)ccc1O` (stereo not given) gave Measles CPE 30*, Yeast growth inh 8, WT yeast gro inh 4, RAM inhibit 0 and Yeast life ext -8.
Screening CCNC(=S)N/N=C/c1cccc(/C=N/NC(=S)NCC)c1 returned WT yeast gro inh 2 and RAM inhibit 10.0*.
`Fc1ccc(Cn2nnc(-c3ccc(CN4CCOCC4)cc3)n2)cc1` gave Measles CPE 15, Yeast growth inh 22, WT yeast gro inh 23, hDAT+cocaine -8*, RAM inhibit 1 and Yeast life ext -8.
CC(C)OC(=O)c1cn(-c2ccccc2)nc1-c1ccc2c(c1)OCCO2 was read as Measles CPE 9, Yeast growth inh 1, WT yeast gro inh 28, hDAT+cocaine 1.4, RAM inhibit 11* and Yeast life ext -2.
`CCN(CCNCC(O)COCc1ccc(Cl)cc1)c1cccc(C)c1` (stereo not given) gave WT yeast gro inh 62* and RAM inhibit -1.
Screening C=C(C)c1cccc(C(C)(C)NC(=O)N2CCN(CC)CC2)c1 returned Measles CPE 5, Yeast growth inh -34, WT yeast gro inh -19, hDAT+cocaine -0.79, RAM inhibit 2 and Yeast life ext 1.
Screening CCN(CC)C(=S)Nc1ccc(OC(F)F)cc1 returned WT yeast gro inh 6 and RAM inhibit 2.
Screening Cn1c(N/N=C/c2ccccc2)nc2sc3c(c2c1=O)CCC3 returned Measles CPE 3, Yeast growth inh 7, WT yeast gro inh 62*, hDAT+cocaine 0.11, RAM inhibit 1 and Yeast life ext -15.
For COC(=O)c1cc2c(cc1N)OCCO2 the results were WT yeast gro inh 4 and RAM inhibit 1.
Screening CCC(c1nnnn1CC1CCCO1)N(CCN1CCOCC1)Cc1cc2cc(C)ccc2[nH]c1=O (stereo not given) returned Measles CPE 11, Yeast growth inh -41, WT yeast gro inh 12, hDAT+cocaine -1.8*, RAM inhibit 0 and Yeast life ext -10.
`CC(=O)N1N=C2/C(=C/c3ccccc3)CCCC2C1c1ccccc1` (stereo not given) gave WT yeast gro inh 44 and RAM inhibit 0.
Screening COCCNC(=O)c1c(N)n(-c2cccc(C)c2)c2nc3ccccc3nc12 returned Measles CPE 6, Yeast growth inh -28, WT yeast gro inh 33, hDAT+cocaine 1.6, RAM inhibit 10.0* and Yeast life ext 2.
Screening Cc1ccc(-n2c(C)cc(C)c(C#N)c2=O)cc1C returned WT yeast gro inh -13 and RAM inhibit 2.
`CCOC(=O)N=Nc1c2ccccc2c2nc3no[nH]c3nc12` gave WT yeast gro inh 96* and RAM inhibit 2.
Screening COc1ccc(OCc2nnc(SCC(=O)N(C)Cc3ccccc3)n2N)cc1 returned WT yeast gro inh -6 and RAM inhibit 3.
O=C(C1=C(O)/C(=C/c2ccc(O)cc2)CCC1)C(F)(F)F was read as Measles CPE 19, Yeast growth inh 100*, WT yeast gro inh 67*, hDAT+cocaine -0.67 and RAM inhibit -2.
For CCOP(=O)(OCC)c1nc(-c2cccc3ccccc23)oc1NCCc1ccc(OC)cc1 the results were Measles CPE 5, Yeast growth inh -18, WT yeast gro inh 70*, RAM inhibit 5 and Yeast life ext 4.
Screening O=C(NCc1ccccc1)C1=C[C@@H](c2ccccc2)C[C@@H](OCc2ccc(CO)cc2)O1 returned WT yeast gro inh 2, hDAT+cocaine -0.019 and RAM inhibit 8.
